According to PMC10723041 (Science (New York, N.Y.), 2021):
Where two headings read alike, the source gives them in different places.

Legend:
S. aureus Newman = test: S. aureus sepsis; assay type: in vivo, Swiss Webster mice; conditions: NL1 or Gm alone
P. aeruginosa PA14 [1] = test: P. aeruginosa intranasal lung infection model; assay type: in vivo, Swiss Webster mice; conditions: for lung bacterial burden, single agent: NL1 or Gm administered separately, lungs collected 5h after infection
persisters = test: Persister assay with H2S donor; assay type: cell-based
S. aureus CSE (SaCSE) = S. aureus CSE (SaCSE) (Staphylococcus aureus, UniProt X5E0F1); test: H2S production enzymatic assay, SaCSE; assay type: biochemical; conditions: for inhibition of bCSEs (SaCSE): at considerably higher concentrations than for hCSE
[2] = biological target: P. aeruginosa CSE (PaCSE) (Pseudomonas aeruginosa, UniProt Q9I6A0); test: H2S production enzymatic assay, PaCSE; assay type: biochemical; conditions: for inhibition of bCSEs (PaCSE): at considerably higher concentrations than for hCSE
SaCSE = SaCSE (Staphylococcus aureus, UniProt X5E0F1); test: Microscale Thermophoresis; assay type: binding
[3] = test system: S. aureus RN4220 (MSSA) and USA300 (MRSA); test: Antibiotic potentiation; assay type: cell-based
[4] = test system: P. aeruginosa PA14 and PAO1; test: Antibiotic potentiation; assay type: cell-based
[5] = test system: different types of human cells; test: Toxicity to human cells; assay type: cell-based; conditions: various assays
[6] = Chronic exposure in animal model; assay type: in vivo; conditions: stringent animal model
S. aureus USA300 = test: Persister viability under antibiotic challenge; assay type: cell-based; conditions: wt cells, ciprofloxacin 10 µg/ml challenge
P. aeruginosa PA14 [7] = test: Persister viability under antibiotic challenge; assay type: cell-based; conditions: wt cells, ciprofloxacin 10 µg/ml challenge
Procedure, shortened: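 Exponentially growing P. aeruginosa PA14 cultures were challenged with ciprofloxacin at 10 µg/ml. The viable cell fraction was followed over time as a killing curve, and the curve tail was taken as the persister population. Data are mean ± SE, n=3.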

P. aeruginosa PA14 [8] = test: Pyocyanin redox state in stationary phase culture; assay type: cell-based; conditions: well-aerated PA14; NL1 180 µM for 18 h
Procedure, shortened: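 Stationary-phase P. aeruginosa PA14 cultures (OD600 ~1.5) were well aerated and treated with test compound at 180 µM for 18 h. Pyocyanin redox state was judged visually by culture colour: blue/green for oxidized, light yellow for reduced. Comparators were untreated wt and a cbs/cse(−) mutant.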

SaCSE H339A mutant = biological target: T1, SaCSE H339A mutant (Staphylococcus aureus, UniProt X5E0F1, H339A); test: H2S generating activity of SaCSE H339A mutant; assay type: biochemical, S. aureus; conditions: for IC50: read-out: IC50 for SaCSE H339A mutant, mean ± SE, n=2
T1 sequence (X5E0F1 1-380 H339A): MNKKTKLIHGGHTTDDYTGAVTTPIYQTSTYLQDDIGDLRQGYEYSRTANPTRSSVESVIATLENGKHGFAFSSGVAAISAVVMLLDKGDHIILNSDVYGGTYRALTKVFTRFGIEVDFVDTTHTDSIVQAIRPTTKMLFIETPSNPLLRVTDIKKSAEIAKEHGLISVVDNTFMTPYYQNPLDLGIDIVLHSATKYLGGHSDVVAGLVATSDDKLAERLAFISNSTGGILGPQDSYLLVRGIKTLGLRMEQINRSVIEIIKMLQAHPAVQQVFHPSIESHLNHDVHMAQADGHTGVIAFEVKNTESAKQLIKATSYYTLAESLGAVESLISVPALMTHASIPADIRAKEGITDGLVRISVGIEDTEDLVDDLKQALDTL

[9] = to approximately the same extent as genetic inactivation of bCSE

## gentamycin [Gm, reference compound]
S. aureus Newman
  survival, single agent: neither NL1 nor Gm alone increased survival
P. aeruginosa PA14 [1]
  lung bacterial burden, single agent: did not change significantly

## C=CCSSSCC=C [DATS, diallyl trisulfide]
persisters
  effect of H2S donor on anti-persister effect of NL1: prevented the anti-persister effect of NL1

## NO [HA, hydroxylamine]
S. aureus CSE (SaCSE)
  inhibition of bCSEs (SaCSE): capable of inhibiting bCSEs
[2]
  inhibition of bCSEs (PaCSE): capable of inhibiting bCSEs

## O=C(O)CNC(=O)Cn1ccc2ccc(Br)cc21 [NL1]
SaCSE
  Kd: ~0.4 µM
[3]; cse mutant
  sensitization of bCSE-deficient S. aureus RN4220 to Gm: failed to sensitize
[3]; [9]
  sensitization of wild type S. aureus RN4220 to Gm: enhanced the killing effect of Gm
[4]; cse mutant
  sensitization of bCSE-deficient P. aeruginosa PA14 to Gm: failed to sensitize
[4]; [9]
  sensitization of wild type P. aeruginosa PA14 to Gm: enhanced the killing effect of Gm
[5]
  non-toxic concentration in human cells: at least 25 × of its minimal potentiator concentration
[6]
  adverse effects of chronic exposure: No adverse effects
S. aureus Newman
  survival, single agent: neither NL1 nor Gm alone increased survival
P. aeruginosa PA14 [1]; NL1 60 mg/kg together with Gm 2 mg/kg subcutaneous, 30 min after infection, lungs 5h after infection
  lung bacterial burden, combination with Gm: markedly decreased
P. aeruginosa PA14 [1]
  lung bacterial burden, single agent: did not change significantly
S. aureus USA300
  effect on persisters, S. aureus USA300: eliminated approximately the same amount of persisters as did genetic inactivation of cse/cbs
P. aeruginosa PA14 [7]
  effect on persisters, P. aeruginosa PA14: eliminated approximately the same amount of persisters as did genetic inactivation of cse/cbs
P. aeruginosa PA14 [8]
  culture coloration (pyocyanin redox state): green-blue coloration characteristic of the oxidized pyocyanin
Aqueous solubility
  aqueous solubility relative to NL3: higher aqueous solubility than NL3

## NOCC(=O)O [AOAA, aminooxyacetic acid]
S. aureus CSE (SaCSE)
  inhibition of bCSEs (SaCSE): capable of inhibiting bCSEs
[2]
  inhibition of bCSEs (PaCSE): capable of inhibiting bCSEs

## Cc1oc(Cn2ccc3ccc(Br)cc32)cc1C(=O)O [NL2]
SaCSE H339A mutant
  reduction of inhibition in H339A mutant versus wt SaCSE: ~ 70 fold
  IC50: 154 ± 94.8 µM
Aqueous solubility
  aqueous solubility relative to NL3: higher aqueous solubility than NL3

## NCCO/C=C/[C@H](N)C(=O)O [AVG, L-aminoethoxyvinylglycine]
S. aureus CSE (SaCSE)
  inhibition of bCSEs (SaCSE): capable of inhibiting bCSEs
[2]
  inhibition of bCSEs (PaCSE): capable of inhibiting bCSEs

## [Na+].[SH-] [NaHS, reference compound]
[3]
  effect of exogenous sulfide on Gm potentiation by NL1, S. aureus RN4220: largely suppressed Gm potentiation
[4]
  effect of exogenous sulfide on Gm potentiation by NL1, P. aeruginosa PA14: largely suppressed Gm potentiation

## O=C(O)c1cc(Cn2ccc3ccc(-c4cc5cccc(Cl)c5s4)cc32)[nH]n1 [NL3]
S. aureus CSE (SaCSE); read-out: IC50 for SaCSE, L-cysteine at 100 μM
  IC50: 0.7 µM
[2]; read-out: IC50 for PaCSE, L-cysteine at 100 μM
  IC50: 1.2 µM
SaCSE H339A mutant
  IC50: 1.7 ± 0.1 µM

## O=C(O)CNC(=O)Cn1c(C(F)(F)F)cc2ccc(Br)cc21 [NL1F3]
S. aureus CSE (SaCSE)
  IC50: > 200 µM
SaCSE
  apparent KD for SaCSE (MST): failed
